In brackets after ≈: the same amount, converted by molar mass.
Tests used:
Staphylococcus aureus [1] = assay: Antibacterial activity against Staphylococcus aureus ATCC 29213 grown in CAMHB medium by broth microdilution method in presence of 50 ug/ml CaCl2 and 95% human serum; format: functional
Outline: (§1)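 Broth microdilution MIC run in a matrix of 95% pooled serum, or 95% ultrafiltrate of that serum (50 kDa cutoff, albumin excluded), plus 5% CAMHB. Arithmetic dilutions ran from 20 to 0.3 μg/ml in CAMHB with 50 μg/ml CaCl2. Means came from 8 replicates (mouse 4 to 8). Beagle dog serum was used for dog.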

Staphylococcus aureus [2] = assay: Ratio of MIC for Staphylococcus aureus ATCC 29213 grown in CAMHB medium in presence of 95% mouse serum to MIC for Staphylococcus aureus ATCC 29213 in presence of 95% mouse serum ultrafiltrate; format: functional
Outline: (§2)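 The fold increase is the mean arithmetic broth microdilution MIC in 95% serum (plus 5% CAMHB) divided by the mean MIC in 95% serum ultrafiltrate (plus 5% CAMHB). The ultrafiltrate was prepared with a 50 kDa cutoff that excludes albumin. Replicates were 8 per condition, or 4 to 8 for mouse. The same data give % bound = (1 − MIC ultrafiltrate/MIC serum) × 100.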

Staphylococcus aureus [3] = assay: Ratio of MIC for Staphylococcus aureus ATCC 29213 grown in CAMHB medium in presence of 95% rat serum to MIC for Staphylococcus aureus ATCC 29213 in presence of 95% rat serum ultrafiltrate; format: functional; outline: as §2
Staphylococcus aureus [4] = assay: Ratio of MIC for Staphylococcus aureus ATCC 29213 grown in CAMHB medium in presence of 95% dog serum to MIC for Staphylococcus aureus ATCC 29213 in presence of 95% dog serum ultrafiltrate; format: functional; outline: as §2
[5] = (§3) Protein binding in mouse serum by broth microdilution method; format: ADME, cell-free; settings: read-out: PB (converted)
Outline: (§4)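 Pooled serum (dog: beagle) and its ultrafiltrate (50 kDa cutoff, excludes albumin) were used. Broth microdilution MICs against S. aureus ATCC 29213 were read with arithmetic drug dilutions, made in CAMHB with 0.002% polysorbate-80, in 95% serum or 95% ultrafiltrate plus 5% CAMHB. % bound = (1 − mean MIC ultrafiltrate/mean MIC serum) × 100. Human, rat and dog used 8 replicates; mouse used 4–8.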

[6] = Protein binding in human serum by broth microdilution method; format: ADME, cell-free; settings: read-out: PB (converted); outline: as §4
[7] = Protein binding in rat serum by broth microdilution method; format: ADME, cell-free; settings: read-out: PB (converted); outline: as §4
[8] = Protein binding in dog serum by broth microdilution method; format: ADME, cell-free, Canis lupus familiaris; settings: read-out: PB (converted); outline: as §4
Staphylococcus aureus [9] = assay: Antibacterial activity against Staphylococcus aureus ATCC 29213 grown in CAMHB medium by broth microdilution method in presence of 50 ug/ml CaCl2 and 95% rat serum ultrafiltrate; format: functional; outline: as §1
Staphylococcus aureus [10] = assay: Antibacterial activity against Staphylococcus aureus ATCC 29213 grown in CAMHB medium by broth microdilution method in presence of 50 ug/ml CaCl2 and 95% rat serum; format: functional; outline: as §1
Staphylococcus aureus [11] = assay: Antibacterial activity against Staphylococcus aureus ATCC 29213 grown in CAMHB medium by broth microdilution method in presence of 50 ug/ml CaCl2 and 95% dog serum ultrafiltrate; format: functional; outline: as §1
Staphylococcus aureus [12] = assay: Antibacterial activity against Staphylococcus aureus ATCC 29213 grown in CAMHB medium by broth microdilution method in presence of 50 ug/ml CaCl2 and 95% dog serum; format: functional; outline: as §1
Staphylococcus aureus [13] = assay: Ratio of MIC for Staphylococcus aureus ATCC 29213 grown in CAMHB medium in presence of 95% human serum to MIC for Staphylococcus aureus ATCC 29213 in presence of 95% human serum ultrafiltrate; format: functional; outline: as §2
Staphylococcus aureus [14] = assay: Antibacterial activity against Staphylococcus aureus ATCC 29213 grown in CAMHB medium by broth microdilution method in presence of 50 ug/ml CaCl2 and 95% mouse serum ultrafiltrate; format: functional; outline: as §1
Staphylococcus aureus [15] = assay: Antibacterial activity against Staphylococcus aureus ATCC 29213 grown in CAMHB medium by broth microdilution method in presence of 50 ug/ml CaCl2 and 95% mouse serum; format: functional; outline: as §1
Staphylococcus aureus [16] = assay: Antibacterial activity against Staphylococcus aureus ATCC 29213 grown in CAMHB medium by broth microdilution method in presence of 50 ug/ml CaCl2; format: functional
Outline: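 Broth microdilution per CLSI M7-A8 in cation-adjusted Mueller-Hinton broth with 50 μg/ml CaCl2. Arithmetic dilution steps of 5 μg/ml from 20 to 10 μg/ml, 1 μg/ml from 10 to 2, 0.5 μg/ml from 2 to 1, and 0.1 μg/ml from 1 to 0.3 μg/ml. Mean of 8 replicates.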

Staphylococcus aureus [17] = assay: Antibacterial activity against Staphylococcus aureus ATCC 29213 grown in CAMHB medium by broth microdilution method in presence of 50 ug/ml CaCl2 and 95% human serum ultrafiltrate; format: functional; outline: as §1
Serum = assay: as §3; format: ADME, cell-free; outline: as §4
Staphylococcus aureus [18] = assay: Antibacterial activity against Staphylococcus aureus ATCC 29213 grown in CAMHB medium by broth microdilution method in presence of 95% dog serum ultrafiltrate; format: functional
Outline: (§5)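 Broth microdilution MIC run in a matrix of 95% pooled serum, or 95% serum ultrafiltrate (50 kDa cutoff filter, albumin excluded), plus 5% CAMHB. Drug dilution steps were arithmetic and prepared in CAMHB. Means came from 8 replicates per condition (mouse 4 to 8). Dog serum came from beagles.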

Staphylococcus aureus [19] = assay: Antibacterial activity against Staphylococcus aureus ATCC 29213 grown in CAMHB medium by broth microdilution method in presence of 95% dog serum; format: functional; outline: as §5
Staphylococcus aureus [20] = assay: Antibacterial activity against Staphylococcus aureus ATCC 29213 grown in CAMHB medium by broth microdilution method in presence of 95% mouse serum ultrafiltrate; format: functional; outline: as §5
Staphylococcus aureus [21] = assay: Antibacterial activity against Staphylococcus aureus ATCC 29213 grown in CAMHB medium by broth microdilution method in presence of 95% mouse serum; format: functional; outline: as §5
Staphylococcus aureus [22] = assay: Antibacterial activity against Staphylococcus aureus ATCC 29213 grown in CAMHB medium by broth microdilution method in presence of 95% rat serum ultrafiltrate; format: functional; outline: as §5
Staphylococcus aureus [23] = assay: Antibacterial activity against Staphylococcus aureus ATCC 29213 grown in CAMHB medium by broth microdilution method in presence of 95% rat serum; format: functional; outline: as §5
Staphylococcus aureus [24] = assay: Antibacterial activity against Staphylococcus aureus ATCC 29213 grown in CAMHB medium by broth microdilution method; format: functional
Outline: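 MIC determined by broth microdilution under CLSI M7-A8 conditions in cation-adjusted Mueller-Hinton broth, using arithmetic drug dilution steps.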

Staphylococcus aureus [25] = assay: Antibacterial activity against Staphylococcus aureus ATCC 29213 grown in CAMHB medium by broth microdilution method in presence of 95% human serum ultrafiltrate; format: functional; outline: as §5
Staphylococcus aureus [26] = assay: Antibacterial activity against Staphylococcus aureus ATCC 29213 grown in CAMHB medium by broth microdilution method in presence of 95% human serum; format: functional; outline: as §5
Staphylococcus aureus [27] = assay: Antibacterial activity against Staphylococcus aureus ATCC 29213 grown in CAMHB medium by broth microdilution method in presence of 0.002% polysorbate 80 and 95% rat serum; format: functional
Outline: (§6)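 Broth microdilution with arithmetic drug dilutions prepared in CAMHB containing 0.002% polysorbate-80. Test medium was 95% pooled serum or 95% serum ultrafiltrate plus 5% CAMHB. Ultrafiltrate was made on 50 kDa cutoff ultrafilters, which exclude albumin. Means came from 8 replicates for human, rat and dog, and from 4 to 8 replicates for mouse.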

[28] = Plasma protein binding in human by broth microdilution method; format: ADME, cell-free; settings: read-out: PPB (converted)
[29] = Plasma protein binding in rat; format: ADME, cell-free; settings: read-out: PPB
[30] = Plasma protein binding in human at 1 to 91 ug/ml by DCC adsorption method; format: ADME, cell-free; settings: read-out: PB (converted)
Albumin = Albumin (Homo sapiens, UniProt P02768); assay: Binding affinity to human serum albumin at 0.2 ug/ml; format: ADME
Staphylococcus aureus [31] = assay: Antibacterial activity against Staphylococcus aureus ATCC 29213 grown in CAMHB medium by broth microdilution method in presence of 0.002% polysorbate 80 and 95% dog serum ultrafiltrate; format: functional; outline: as §6
Staphylococcus aureus [32] = assay: Antibacterial activity against Staphylococcus aureus ATCC 29213 grown in CAMHB medium by broth microdilution method in presence of 0.002% polysorbate 80 and 95% dog serum; format: functional; outline: as §6
Staphylococcus aureus [33] = assay: Antibacterial activity against Staphylococcus aureus ATCC 29213 grown in CAMHB medium by broth microdilution method in presence of 0.002% polysorbate 80 and 95% mouse serum ultrafiltrate; format: functional; outline: as §6
Staphylococcus aureus [34] = assay: Antibacterial activity against Staphylococcus aureus ATCC 29213 grown in CAMHB medium by broth microdilution method in presence of 0.002% polysorbate 80 and 95% mouse serum; format: functional; outline: as §6
Staphylococcus aureus [35] = assay: Antibacterial activity against Staphylococcus aureus ATCC 29213 grown in CAMHB medium by broth microdilution method in presence of 0.002% polysorbate 80 and 95% rat serum ultrafiltrate; format: functional; outline: as §6
Staphylococcus aureus [36] = assay: Antibacterial activity against Staphylococcus aureus ATCC 29213 grown in CAMHB medium by broth microdilution method in presence of 0.002% polysorbate 80; format: functional
Outline: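 Broth microdilution per CLSI M7-A8 in cation-adjusted Mueller-Hinton broth with 0.002% polysorbate-80. Arithmetic dilution steps of 0.5 μg/ml from 3 to 1 μg/ml, 0.1 μg/ml from 1 to 0.3, 0.05 μg/ml from 0.3 to 0.1, and 0.01 μg/ml from 0.1 to 0.04 μg/ml. Mean of 8 replicates.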

Staphylococcus aureus [37] = assay: Antibacterial activity against Staphylococcus aureus ATCC 29213 grown in CAMHB medium by broth microdilution method in presence of 0.002% polysorbate 80 and 95% human serum ultrafiltrate; format: functional; outline: as §6
Staphylococcus aureus [38] = assay: Antibacterial activity against Staphylococcus aureus ATCC 29213 grown in CAMHB medium by broth microdilution method in presence of 0.002% polysorbate 80 and 95% human serum; format: functional; outline: as §6

Sequence of Albumin (P02768 whole entry): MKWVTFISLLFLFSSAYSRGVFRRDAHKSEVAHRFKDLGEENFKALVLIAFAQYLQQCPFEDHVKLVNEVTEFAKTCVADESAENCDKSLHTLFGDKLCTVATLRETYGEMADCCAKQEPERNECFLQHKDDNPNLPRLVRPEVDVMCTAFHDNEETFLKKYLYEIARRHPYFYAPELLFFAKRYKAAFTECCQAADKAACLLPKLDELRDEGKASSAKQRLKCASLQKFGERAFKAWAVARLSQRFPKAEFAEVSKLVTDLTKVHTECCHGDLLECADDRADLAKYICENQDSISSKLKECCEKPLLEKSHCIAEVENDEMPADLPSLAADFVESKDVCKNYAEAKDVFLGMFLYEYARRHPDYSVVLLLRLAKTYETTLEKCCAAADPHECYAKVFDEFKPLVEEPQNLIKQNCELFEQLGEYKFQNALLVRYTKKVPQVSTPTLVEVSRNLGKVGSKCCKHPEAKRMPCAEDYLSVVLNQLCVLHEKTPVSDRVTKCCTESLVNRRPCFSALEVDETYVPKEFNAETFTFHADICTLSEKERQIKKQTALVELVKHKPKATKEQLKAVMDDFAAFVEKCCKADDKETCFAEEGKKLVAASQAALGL

CCCCCCCCCC(=O)N[C@@H](Cc1c[nH]c2ccccc12)C(=O)N[C@H](CC(N)=O)C(=O)N[C@@H](CC(=O)O)C(=O)N[C@@H]1C(=O)NCC(=O)N[C@@H](CCCN)C(=O)N[C@@H](CC(=O)O)C(=O)N[C@H](C)C(=O)N[C@@H](CC(=O)O)C(=O)NCC(=O)N[C@H](CO)C(=O)N[C@@H]([C@H](C)CC(=O)O)C(=O)N[C@@H](CC(=O)c2ccccc2N)C(=O)O[C@@H]1C
MIC (Staphylococcus aureus [1]): 3 µg/mL | Ratio (Staphylococcus aureus [2]): 4.2 | Ratio (Staphylococcus aureus [3]): 2.9 | Ratio (Staphylococcus aureus [4]): 3.9 | fraction unbound [5]: 0.24 | fraction unbound [6]: 0.171 | fraction unbound [7]: 0.344 | fraction unbound [8]: 0.255 | MIC (Staphylococcus aureus [9]): 0.538 µg/mL | MIC (Staphylococcus aureus [10]): 1.56 µg/mL | MIC (Staphylococcus aureus [11]): 0.638 µg/mL | MIC (Staphylococcus aureus [12]): 2.5 µg/mL | Ratio (Staphylococcus aureus [13]): 5.8 | MIC (Staphylococcus aureus [14]): 3 µg/mL | MIC (Staphylococcus aureus [15]): 12.5 µg/mL | MIC (Staphylococcus aureus [16]): 0.975 µg/mL | MIC (Staphylococcus aureus [17]): 0.513 µg/mL

CO/N=C(\C(=O)N[C@@H]1C(=O)N2C(C(=O)O)=C(CSc3nc(=O)c(O)nn3C)CS[C@H]12)c1csc(N)n1 [CEFTRIAXONE]
Ratio (Staphylococcus aureus [2]): 1.6 | Ratio (Staphylococcus aureus [3]): 1.5 | Ratio (Staphylococcus aureus [4]): 1.3 | Protein binding (Serum): 37.5% | fraction unbound [6]: 0.074 | fraction unbound [7]: 0.66 | fraction unbound [8]: 0.791 | MIC (Staphylococcus aureus [18]): 1.09 µg/mL | MIC (Staphylococcus aureus [19]): 1.38 µg/mL | Ratio (Staphylococcus aureus [13]): 13.5 | MIC (Staphylococcus aureus [20]): 3.75 µg/mL | MIC (Staphylococcus aureus [21]): 6 µg/mL | MIC (Staphylococcus aureus [22]): 3.88 µg/mL | MIC (Staphylococcus aureus [23]): 5.88 µg/mL | MIC (Staphylococcus aureus [24]): 3.5 µg/mL (≈ 6.31 µM) | MIC (Staphylococcus aureus [25]): 2.88 µg/mL | MIC (Staphylococcus aureus [26]): 38.8 µg/mL

CN[C@H](CC(C)C)C(=O)N[C@H]1C(=O)N[C@@H](CC(N)=O)C(=O)N[C@H]2C(=O)N[C@H]3C(=O)N[C@H](C(=O)N[C@H](C(=O)O)c4cc(O)cc(O)c4-c4cc3ccc4O)[C@H](O[C@H]3C[C@](C)(N)[C@@H](O)[C@H](C)O3)c3ccc(c(Cl)c3)Oc3cc2cc(c3O[C@@H]2O[C@H](CO)[C@@H](O)[C@H](O)[C@H]2O[C@H]2C[C@](C)(NCc3ccc(-c4ccc(Cl)cc4)cc3)[C@@H](O)[C@H](C)O2)Oc2ccc(cc2Cl)[C@H]1O [ORITAVANCIN]
MIC (Staphylococcus aureus [27]): 0.313 µg/mL | Ratio (Staphylococcus aureus [2]): 6.8 | Ratio (Staphylococcus aureus [3]): 5.7 | Ratio (Staphylococcus aureus [4]): 7.8 | fraction unbound [28]: 0.125 | fraction unbound [29]: < 0.2 | fraction unbound [30]: 0.143 | fraction unbound at 0.2 ug/ml (Albumin): 0.21 | MIC (Staphylococcus aureus [31]): 0.061 µg/mL | MIC (Staphylococcus aureus [32]): 0.475 µg/mL | Ratio (Staphylococcus aureus [13]): 5.5 | MIC (Staphylococcus aureus [33]): 0.079 µg/mL | MIC (Staphylococcus aureus [34]): 0.538 µg/mL | MIC (Staphylococcus aureus [35]): 0.055 µg/mL | MIC (Staphylococcus aureus [36]): 0.08 µg/mL | MIC (Staphylococcus aureus [37]): 0.14 µg/mL | MIC (Staphylococcus aureus [38]): 0.775 µg/mL
